Consider two compounds from ChEMBL document CHEMBL4196141, “Improved Antibacterial Activity of the Marine Peptide N6 against Intracellular Salmonella Typhimurium by Conjugating with the Cell-Penetrating Peptide Tat11 via a Cleavable Linker” (J Med Chem, 2018).

The subject of data set [1] is Salmonella typhimurium. Briefly: Bactericidal activity against 2 hrs-gentamicin pre-exposed Salmonella typhimurium ATCC 14028 assessed as reduction colony forming units at 10 uM measured within 9 hrs. As to conditions: Salmonella enterica subsp. enterica serovar Typhimurium. Type of data set: functional, organism-based. An outline of the steps:
(§1)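 RAW264.7 cells in DMEM/10% FBS were infected with S. Typhimurium ATCC14028 at MOI 10 for 1 h, then given 100 µg/mL gentamicin for 2 h at 37 °C and washed. Cells were treated with 10 µM agent for 1, 3, 6, 9 and 12 h, lysed with 0.1% Triton X-100, and surviving intracellular bacteria were serially diluted and plated for CFU.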

A short description of data set [2]: Induction of hemolysis in mouse RBC at 100 uM incubated for 1 hrs at 37 degC. The following applies: red blood cells (erythrocytes), read-out: Activity. Type of data set: cell-based, Erythrocyte. An outline of the steps: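 Fresh mouse erythrocytes were washed three times in 0.9% NaCl, and an 8% suspension was incubated with peptide (2-fold dilutions, 100 to 0.3125 µM) for 1 h at 37 °C. Released hemoglobin was read at 540 nm. 1% Triton X-100 defined 100% lysis; polymyxin served as positive control and NaCl as negative.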

The test system of data set [3] is Salmonella typhimurium. Briefly: Bactericidal activity against 2 hrs-gentamicin pre-exposed Salmonella typhimurium ATCC 14028 assessed as reduction colony forming units at 50 uM incubated for 10 hrs. Format: functional, Salmonella enterica subsp. enterica serovar Typhimurium. The method in brief:
(§2)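 Macrophage protection assay. RAW264.7 cells (5 × 10^4/well, 24 h) were infected with S. Typhimurium ATCC14028 at MOI 10 for 1 h in DMEM/10% FBS, exposed to 100 µg/mL gentamicin for 2 h at 37 °C, and PBS-washed. Peptides in DMEM/10% FBS were added for 10 h. Cells were lysed with 0.1% Triton X-100 and CFU plated; log10 CFU reduction versus untreated cells. Three replicates; two independent experiments; one-way ANOVA with Tukey.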

For data set [4], the system named is Salmonella typhimurium. Briefly: Antibacterial activity against Salmonella typhimurium ATCC 14028 assessed as microbial inhibition zone pretreated for 1 hr at 4 to 100 degC by inhibition zone assay. As to conditions: Salmonella enterica subsp. enterica serovar Typhimurium.
Data set [5] relates to Salmonella typhimurium. Briefly: Bactericidal activity against 2 hrs-gentamicin pre-exposed Salmonella typhimurium ATCC 14028 assessed as reduction colony forming units at 50 uM incubated for 10 hrs relative to marine peptide N6. On the set-up: scale not given: the % may be the effect or the level left. Format: functional, Salmonella enterica subsp. enterica serovar Typhimurium. An outline of the steps: as §2

Data set [6] concerns Salmonella typhimurium. The data set is described as follows: Antibacterial activity against Salmonella typhimurium ATCC 14028 assessed as time duration for reduction in growth using cathepsin B pre-treated compound at 1 to 2 MIC incubated for 1 to 24 hrs by time kill assay. Format: functional, Salmonella enterica subsp. enterica serovar Typhimurium. An outline of the steps:
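Time-kill of cathepsin B-pretreated peptide (1 h, 37 °C, pH 5 buffer). Mid-log S. Typhimurium at 10^5 CFU/mL was exposed to 1× and 2× MIC at 37 °C with shaking at 250 rpm. Samples were taken every 2 h, serially diluted and plate-counted. N6 and ciprofloxacin served as controls.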

For data set [7], the system named is Salmonella typhimurium. Briefly: Antibacterial activity against Salmonella typhimurium ATCC 14028 infected in ICR mouse model of peritonitis assessed as reduction colony forming units in kidney at 1 to 2 umol/kg, ip dosed at 2 hrs post infection and measured after 10 hrs post dose relative to marine peptide N6. Format: functional, Salmonella enterica subsp. enterica serovar Typhimurium. The arrangement: scale not given: the % may be the effect or the level left. The method in brief: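 Female ICR mice, six weeks old (six per group), were infected ip with S. Typhimurium ATCC14028 (5 × 10^5 CFU, 0.5 mL). Peptide was given ip at 1, 1.5 or 2 µmol/kg 2 h post-infection. Mice were killed 10 h after treatment, and kidneys and spleens were homogenized in sterile PBS for CFU counts of translocated bacteria. PBS-treated mice served as negative control, ciprofloxacin-treated mice as positive.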

Data set [8] is described as follows: Drug internalization in mouse RAW264.7 using FITC-labeled compound at 2 uM incubated for 2 hrs at 4 degC by flow cytometry. Type of data set: ADME, cell-based. The following applies: raw264.7, 2 h.
In data set [9] the test system is Salmonella typhimurium. Briefly: Bactericidal activity against 2 hrs-gentamicin pre-exposed Salmonella typhimurium ATCC 14028 assessed as effect on bacterial re-growth at 10 uM measured after 9 hrs. The following applies: Salmonella enterica subsp. enterica serovar Typhimurium. Format: functional, organism-based. An outline of the steps:
as §1

Data set [10] deals with Salmonella typhimurium. The data set is described as follows: Antibacterial activity against Salmonella typhimurium ATCC 14028 infected in ICR mouse model of peritonitis assessed as mouse survival at 2 umol/kg, ip dosed at 0.5 and 8 hrs post infection and measured daily for 7 days.

Structures are written as SMILES. The source made the active and inactive calls. No cut-off for these calls is given here. Positions of bridges follow the written chain, without caps; N, C: chain ends. Residues, ends and D or L forms follow the SMILES beside them.

Consider `CC(C)[C@@H]1NC(=O)CNC(=O)[C@H](CC(N)=O)NC(=O)[C@H](CCCNC(=N)N)NC(=O)[C@H](Cc2ccc(O)cc2)NC(=O)[C@H](C(C)C)NC(=O)[C@@H](NC(=O)[C@@H](NC(=O)[C@H](CC(N)=O)NC(=O)[C@H](Cc2c[nH]c3ccccc23)NC(=O)[C@H](C)NC(=O)[C@H](Cc2ccccc2)NC(=O)CN)C(C)C)CSSC[C@@H](C(=O)N[C@@H](Cc2cnc[nH]2)C(=O)N[C@@H](CCCNC(=N)N)C(=O)N[C@@H](CCCNC(=N)N)C(=O)N[C@@H](C)C(=O)N[C@@H](CC(N)=O)C(N)=O)NC(=O)[C@H](C(C)C)NC(=O)[C@H](CCCNC(=N)N)NC1=O` (H-GFAWNVCVYRNGVRVCHRRAN-NH2; disulfide 7-16), for which the result in the data set on Salmonella typhimurium [1] and with Salmonella typhimurium [4] was Active. In data set [2], the hemolysis at 1 h, 100 µM is 2.05%. Moreover, the Activity was 3.13 log10CFU with Salmonella typhimurium [3], 97.6% in the data set with Salmonella typhimurium [5], 200% with Salmonella typhimurium [7] and 100% in the data set with Salmonella typhimurium [10]. Besides, the Time entry with Salmonella typhimurium [6] is given as “<=2 hr”. In data set [8], the Drug uptake result is on record as “Not Active”. The outcome in the data set with Salmonella typhimurium [9] was inactive.

In the case of `CC(C)[C@H](NC(=O)CCCCCN1C(=O)CC(SC[C@H](N)C(=O)N[C@@H](Cc2ccc(O)cc2)C(=O)NCC(=O)N[C@@H](CCCNC(=N)N)C(=O)N[C@@H](CCCCN)C(=O)N[C@@H](CCCCN)C(=O)N[C@@H](CCCNC(=N)N)C(=O)N[C@@H](CCCNC(=N)N)C(=O)N[C@@H](CCC(N)=O)C(=O)N[C@@H](CCCNC(=N)N)C(=O)N[C@@H](CCCNC(=N)N)C(=O)N[C@@H](CCCNC(=N)N)C(=O)O)C1=O)C(=O)N[C@@H](CCCNC(N)=O)C(=O)Nc1ccc(COC(=O)NCC(=O)N[C@@H](Cc2ccccc2)C(=O)N[C@@H](C)C(=O)N[C@@H](Cc2c[nH]c3ccccc23)C(=O)N[C@@H](CC(N)=O)C(=O)N[C@H](C(=O)N[C@H]2CSSC[C@@H](C(=O)N[C@@H](Cc3cnc[nH]3)C(=O)N[C@@H](CCCNC(=N)N)C(=O)N[C@@H](CCCNC(=N)N)C(=O)N[C@@H](C)C(=O)N[C@@H](CC(N)=O)C(=O)O)NC(=O)[C@H](C(C)C)NC(=O)[C@H](CCCNC(=N)N)NC(=O)[C@H](C(C)C)NC(=O)CNC(=O)[C@H](CC(N)=O)NC(=O)[C@H](CCCNC(=N)N)NC(=O)[C@H](Cc3ccc(O)cc3)NC(=O)[C@H](C(C)C)NC2=O)C(C)C)cc1` (stereo partly drawn), the outcome in the data set with Salmonella typhimurium [1] was Active. The hemolysis at 1 h, 100 µM in data set [2] is 3.81%. The Activity is reported as 2.06 log10CFU with Salmonella typhimurium [3], 76.2% in the data set with Salmonella typhimurium [5] and 81% with Salmonella typhimurium [7]. Further, the Time result with Salmonella typhimurium [6] is reported as “<=2 hr”. In addition, in data set [8], the Drug uptake result is reported as “Not Active”. In addition, the outcome in the data set with Salmonella typhimurium [9] was inactive.
